# From ChEMBL document CHEMBL4689842, “EUbOPEN Chemogenomics Library wave 1” (2021)
# Test system: Fibroblast
# Experiment: Multiplex assay against human fibroblast
# Type: toxicity, cell-based
# Procedure, shortened: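 Compound was added to live cells that had been stained at seeding with Hoechst33342, BioTracker Green Microtubule Cytoskeleton Dye, MitoTracker Red and Annexin V Alexa Fluor 680, and imaging followed on a CQ1 microscope at 37°C and 5% CO2. CellPathfinder machine-learning gating divided cells into Hoechst high-intensity objects or normal cells, normal cells into healthy, pyknosed or fragmented nuclei, and pyknosed cells into mitotic or apoptotic. Tubulin, mitochondrial-mass and membrane-permeability phenotypes are per cents of healthy-nucleus cells.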
# [1] = 12 h, 1 µM, compound concentration 1 uM, replicate 1
# [2] = 12 h, 1 µM, compound concentration 1 uM, replicate 2
# [3] = 12 h, 10 µM, compound concentration 10 uM, replicate 1
# [4] = 12 h, 10 µM, compound concentration 10 uM, replicate 2
# [5] = 24 h, 1 µM, compound concentration 1 uM, replicate 1
# [6] = 24 h, 1 µM, compound concentration 1 uM, replicate 2
# [7] = 24 h, 10 µM, compound concentration 10 uM, replicate 1
# [8] = 24 h, 10 µM, compound concentration 10 uM, replicate 2
# [9] = 48 h, 1 µM, compound concentration 1 uM, replicate 1
# [10] = 48 h, 1 µM, compound concentration 1 uM, replicate 2
# [11] = 48 h, 10 µM, compound concentration 10 uM, replicate 1
# [12] = 48 h, 10 µM, compound concentration 10 uM, replicate 2
structure (smiles),measurement,setting,value
O=C(Nc1cccnn1)N1CCC(=Cc2cccc(Oc3ccc(C(F)(F)F)cn3)c2)CC1,Population Apoptotic (%),[1],59%
same,Population Fragmented Nuclei (%),[1],24%
same,Population Healthy Nuclei (%),[1],56%
same,Population Hoechst High Intensity Objects (%),[1],10%
same,Population Membrane Permeable-Phenotype (%),[1],20%
same,Population Mitochondria Different-Phenotype (%),[1],10%
same,Population Normal (%),[1],89%
same,Population Pyknosed Nuclei (%),[1],18%
same,Population Tubulin-Different-Phenotype (%),[1],28%
same,Total Cell Count,[1],217
same,Population Apoptotic (%),[2],60%
same,Population Fragmented Nuclei (%),[2],71%
same,Population Healthy Nuclei (%),[2],17%
same,Population Hoechst High Intensity Objects (%),[2],44%
same,Population Membrane Permeable-Phenotype (%),[2],25%
same,Population Mitochondria Different-Phenotype (%),[2],0%
same,Population Mitotic Cells (%),[2],40%
same,Population Normal (%),[2],55%
same,Population Pyknosed Nuclei (%),[2],10%
same,Population Tubulin-Different-Phenotype (%),[2],25%
same,Total Cell Count,[2],83
same,Population Apoptotic (%),[3],73%
same,Population Fragmented Nuclei (%),[3],34%
same,Population Healthy Nuclei (%),[3],52%
same,Population Hoechst High Intensity Objects (%),[3],14%
same,Population Membrane Permeable-Phenotype (%),[3],6%
same,Population Mitochondria Different-Phenotype (%),[3],5%
same,Population Mitotic Cells (%),[3],26%
same,Population Normal (%),[3],85%
same,Population Pyknosed Nuclei (%),[3],13%
same,Population Tubulin-Different-Phenotype (%),[3],7%
same,Total Cell Count,[3],170
same,Population Apoptotic (%),[4],25%
same,Population Fragmented Nuclei (%),[4],50%
same,Population Healthy Nuclei (%),[4],37%
same,Population Hoechst High Intensity Objects (%),[4],24%
same,Population Membrane Permeable-Phenotype (%),[4],12%
same,Population Mitochondria Different-Phenotype (%),[4],12%
same,Population Mitotic Cells (%),[4],75%
same,Population Normal (%),[4],75%
same,Population Pyknosed Nuclei (%),[4],12%
same,Population Tubulin-Different-Phenotype (%),[4],4%
same,Total Cell Count,[4],85
same,Population Apoptotic (%),[5],72%
same,Population Fragmented Nuclei (%),[5],28%
same,Population Healthy Nuclei (%),[5],58%
same,Population Hoechst High Intensity Objects (%),[5],6%
same,Population Membrane Permeable-Phenotype (%),[5],9%
same,Population Mitochondria Different-Phenotype (%),[5],12%
same,Population Mitotic Cells (%),[5],27%
same,Population Normal (%),[5],93%
same,Population Pyknosed Nuclei (%),[5],13%
same,Population Tubulin-Different-Phenotype (%),[5],27%
same,Total Cell Count,[5],238
same,Population Apoptotic (%),[6],60%
same,Population Fragmented Nuclei (%),[6],60%
same,Population Healthy Nuclei (%),[6],28%
same,Population Hoechst High Intensity Objects (%),[6],42%
same,Population Membrane Permeable-Phenotype (%),[6],23%
same,Population Mitochondria Different-Phenotype (%),[6],23%
same,Population Mitotic Cells (%),[6],40%
same,Population Normal (%),[6],57%
same,Population Pyknosed Nuclei (%),[6],11%
same,Population Tubulin-Different-Phenotype (%),[6],38%
same,Total Cell Count,[6],78
same,Population Apoptotic (%),[7],65%
same,Population Fragmented Nuclei (%),[7],28%
same,Population Healthy Nuclei (%),[7],57%
same,Population Hoechst High Intensity Objects (%),[7],18%
same,Population Membrane Permeable-Phenotype (%),[7],1%
same,Population Mitochondria Different-Phenotype (%),[7],2%
same,Population Mitotic Cells (%),[7],35%
same,Population Normal (%),[7],81%
same,Population Pyknosed Nuclei (%),[7],13%
same,Population Tubulin-Different-Phenotype (%),[7],2%
same,Total Cell Count,[7],179
same,Population Apoptotic (%),[8],33%
same,Population Fragmented Nuclei (%),[8],51%
same,Population Healthy Nuclei (%),[8],38%
same,Population Hoechst High Intensity Objects (%),[8],23%
same,Population Membrane Permeable-Phenotype (%),[8],12%
same,Population Mitochondria Different-Phenotype (%),[8],8%
same,Population Mitotic Cells (%),[8],66%
same,Population Normal (%),[8],76%
same,Population Pyknosed Nuclei (%),[8],9%
same,Population Tubulin-Different-Phenotype (%),[8],20%
same,Total Cell Count,[8],81
CCOC(=O)c1c(C)[nH]c2ccc3c(c12)CN1CCc2cc(OC)ccc2C1O3 (stereo not drawn),Population Apoptotic (%),[1],69%
same,Population Fragmented Nuclei (%),[1],21%
same,Population Healthy Nuclei (%),[1],51%
same,Population Hoechst High Intensity Objects (%),[1],8%
same,Population Membrane Permeable-Phenotype (%),[1],8%
same,Population Mitochondria Different-Phenotype (%),[1],23%
same,Population Mitotic Cells (%),[1],30%
same,Population Normal (%),[1],91%
same,Population Pyknosed Nuclei (%),[1],26%
same,Population Tubulin-Different-Phenotype (%),[1],43%
same,Total Cell Count,[1],150
same,Population Apoptotic (%),[2],9%
same,Population Fragmented Nuclei (%),[2],9%
same,Population Healthy Nuclei (%),[2],76%
same,Population Hoechst High Intensity Objects (%),[2],9%
same,Population Membrane Permeable-Phenotype (%),[2],3%
same,Population Mitochondria Different-Phenotype (%),[2],70%
same,Population Mitotic Cells (%),[2],90%
same,Population Normal (%),[2],90%
same,Population Pyknosed Nuclei (%),[2],14%
same,Population Tubulin-Different-Phenotype (%),[2],62%
same,Total Cell Count,[2],65
same,Population Apoptotic (%),[3],82%
same,Population Fragmented Nuclei (%),[3],18%
same,Population Healthy Nuclei (%),[3],38%
same,Population Hoechst High Intensity Objects (%),[3],7%
same,Population Membrane Permeable-Phenotype (%),[3],12%
same,Population Mitochondria Different-Phenotype (%),[3],74%
same,Population Mitotic Cells (%),[3],17%
same,Population Normal (%),[3],92%
same,Population Pyknosed Nuclei (%),[3],43%
same,Population Tubulin-Different-Phenotype (%),[3],80%
same,Total Cell Count,[3],88
same,Population Apoptotic (%),[4],80%
same,Population Fragmented Nuclei (%),[4],2%
same,Population Healthy Nuclei (%),[4],75%
same,Population Hoechst High Intensity Objects (%),[4],11%
same,Population Membrane Permeable-Phenotype (%),[4],70%
same,Population Mitochondria Different-Phenotype (%),[4],100%
same,Population Mitotic Cells (%),[4],20%
same,Population Normal (%),[4],88%
same,Population Pyknosed Nuclei (%),[4],22%
same,Population Tubulin-Different-Phenotype (%),[4],100%
same,Total Cell Count,[4],84
same,Population Apoptotic (%),[5],62%
same,Population Fragmented Nuclei (%),[5],29%
same,Population Healthy Nuclei (%),[5],58%
same,Population Hoechst High Intensity Objects (%),[5],13%
same,Population Membrane Permeable-Phenotype (%),[5],13%
same,Population Mitochondria Different-Phenotype (%),[5],13%
same,Population Mitotic Cells (%),[5],37%
same,Population Normal (%),[5],86%
same,Population Pyknosed Nuclei (%),[5],12%
same,Population Tubulin-Different-Phenotype (%),[5],48%
same,Total Cell Count,[5],152
same,Population Apoptotic (%),[6],8%
same,Population Fragmented Nuclei (%),[6],9%
same,Population Healthy Nuclei (%),[6],75%
same,Population Hoechst High Intensity Objects (%),[6],5%
same,Population Membrane Permeable-Phenotype (%),[6],1%
same,Population Mitochondria Different-Phenotype (%),[6],58%
same,Population Mitotic Cells (%),[6],91%
same,Population Normal (%),[6],94%
same,Population Pyknosed Nuclei (%),[6],14%
same,Population Tubulin-Different-Phenotype (%),[6],35%
same,Total Cell Count,[6],65
same,Population Apoptotic (%),[7],70%
same,Population Fragmented Nuclei (%),[7],27%
same,Population Healthy Nuclei (%),[7],46%
same,Population Hoechst High Intensity Objects (%),[7],20%
same,Population Membrane Permeable-Phenotype (%),[7],13%
same,Population Mitochondria Different-Phenotype (%),[7],70%
same,Population Mitotic Cells (%),[7],30%
same,Population Normal (%),[7],79%
same,Population Pyknosed Nuclei (%),[7],25%
same,Population Tubulin-Different-Phenotype (%),[7],86%
same,Total Cell Count,[7],99
same,Population Apoptotic (%),[8],89%
same,Population Fragmented Nuclei (%),[8],6%
same,Population Healthy Nuclei (%),[8],52%
same,Population Hoechst High Intensity Objects (%),[8],11%
same,Population Membrane Permeable-Phenotype (%),[8],83%
same,Population Mitochondria Different-Phenotype (%),[8],100%
same,Population Mitotic Cells (%),[8],10%
same,Population Normal (%),[8],88%
same,Population Pyknosed Nuclei (%),[8],41%
same,Population Tubulin-Different-Phenotype (%),[8],100%
same,Total Cell Count,[8],87
same,Population Apoptotic (%),[9],64%
same,Population Fragmented Nuclei (%),[9],32%
same,Population Healthy Nuclei (%),[9],54%
same,Population Hoechst High Intensity Objects (%),[9],14%
same,Population Membrane Permeable-Phenotype (%),[9],9%
same,Population Mitochondria Different-Phenotype (%),[9],9%
same,Population Mitotic Cells (%),[9],35%
same,Population Normal (%),[9],85%
same,Population Pyknosed Nuclei (%),[9],12%
same,Population Tubulin-Different-Phenotype (%),[9],47%
same,Total Cell Count,[9],155
same,Population Apoptotic (%),[10],100%
same,Population Fragmented Nuclei (%),[10],33%
same,Population Healthy Nuclei (%),[10],66%
same,Population Hoechst High Intensity Objects (%),[10],11%
same,Population Membrane Permeable-Phenotype (%),[10],6%
same,Population Mitochondria Different-Phenotype (%),[10],3%
same,Population Mitotic Cells (%),[10],0%
same,Population Normal (%),[10],88%
same,Population Pyknosed Nuclei (%),[10],0%
same,Total Cell Count,[10],185
same,Population Apoptotic (%),[11],90%
same,Population Fragmented Nuclei (%),[11],36%
same,Population Healthy Nuclei (%),[11],50%
same,Population Hoechst High Intensity Objects (%),[11],28%
same,Population Membrane Permeable-Phenotype (%),[11],10%
same,Population Mitochondria Different-Phenotype (%),[11],82%
same,Population Mitotic Cells (%),[11],10%
same,Population Normal (%),[11],71%
same,Population Pyknosed Nuclei (%),[11],12%
same,Population Tubulin-Different-Phenotype (%),[11],84%
same,Total Cell Count,[11],108
same,Population Apoptotic (%),[12],66%
same,Population Fragmented Nuclei (%),[12],46%
same,Population Healthy Nuclei (%),[12],51%
same,Population Hoechst High Intensity Objects (%),[12],25%
same,Population Membrane Permeable-Phenotype (%),[12],0%
same,Population Mitochondria Different-Phenotype (%),[12],74%
same,Population Mitotic Cells (%),[12],33%
same,Population Normal (%),[12],74%
same,Population Pyknosed Nuclei (%),[12],1%
same,Population Tubulin-Different-Phenotype (%),[12],89%
same,Total Cell Count,[12],223
